Calls of active or inactive are those of the source. No cut-off for these calls is given here.
Experiments:
MDA-MB-231 [1] = assay: Induction of autophagy in human MDA-MB-231 cells assessed as induction of LC3-II accumulation at 10 umol/L for 48 hrs by Western blot analysis; conditions: dose 10.0 µmol/L
MDA-MB-231 [2] = assay: […] in human MDA-MB-231 cells assessed as induction of LC3-II accumulation at 2 umol/L for 48 hrs by Western blot analysis; type: functional, cell-based; conditions: dose 2.0 µmol/L
HepG2 [3] = assay: […] in human HepG2 cells assessed as induction of LC3-II accumulation at 10 to 20 umol/L measured after 24 hrs in presence of bafilomycin A1 by Western blot analysis; type: functional, cell-based; conditions: dose 10-20 µmol/L
Procedure, shortened: (§1)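 A549 and HepG2 cells drug-treated with or without bafilomycin A1. Lysates made in Tris pH 7.5/NP-40 buffer with protease and phosphatase inhibitors, 25–50 μg run on 7–12% SDS-PAGE, probed for LC3B, ECL detection.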

MDA-MB-231 [4] = assay: Induction of autophagy in human MDA-MB-231 cells assessed as change in total LAMP2 expression at 20 umol/L measured after 24 hrs by Western blot analysis; type: toxicity, cell-based; conditions: mda-mb-231, 24 h, 20 µM, dose 20 µmol/L
MDA-MB-231 [5] = assay: Induction of autophagy in human MDA-MB-231 cells assessed as change in total LAMP2 expression at 20 umol/L measured after 24 hrs in presence of bafilomycin A1 by Western blot analysis; type: toxicity, cell-based; conditions: mda-mb-231, 24 h, 20 µM, dose 20 µmol/L
HepG2 [6] = assay: Cytotoxicity against human HepG2 cells assessed as effect on cell viability incubated for 72 hrs by MTT analysis; type: functional, cell-based
Procedure, shortened: (§2)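 Cells in DMEM with 10% FBS at 37°C, 5% CO2, plated in 96-well plates and drug-treated for 72 h. MTT 0.5 mg/ml added for 4 h, formazan dissolved in DMSO, absorbance read at 550 nm. Means and SDs; Student's t-test.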

HepG2 [7] = assay: Potentiation of sorafenib-induced anticancer activity in human HepG2 cells at 10 umol/L measured after 72 hrs by MTT assay; type: functional, cell-based; conditions: dose 10.0 µmol/L
Procedure, shortened: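 HepG2 cells given a range of sorafenib doses, with or without 10 μmol/l compound, for 72 h. Viability by MTT (0.5 mg/ml, 4 h, DMSO, A550). Student's t-test against untreated cells.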

[8] = target: Histone-lysine N-methyltransferase EZH2 (Homo sapiens) (UniProt Q15910); assay: Inhibition of EZH2 in human HepG2 cells assessed as reduction in H3K27-me3 level at 20 umol/L incubated for 72 hrs by Western blot analysis; type: cell-based; conditions: dose 20.0 µmol/L
Sequence of Histone-lysine N-methyltransferase EZH2 (Homo sapiens) (Q15910 whole entry, looked up): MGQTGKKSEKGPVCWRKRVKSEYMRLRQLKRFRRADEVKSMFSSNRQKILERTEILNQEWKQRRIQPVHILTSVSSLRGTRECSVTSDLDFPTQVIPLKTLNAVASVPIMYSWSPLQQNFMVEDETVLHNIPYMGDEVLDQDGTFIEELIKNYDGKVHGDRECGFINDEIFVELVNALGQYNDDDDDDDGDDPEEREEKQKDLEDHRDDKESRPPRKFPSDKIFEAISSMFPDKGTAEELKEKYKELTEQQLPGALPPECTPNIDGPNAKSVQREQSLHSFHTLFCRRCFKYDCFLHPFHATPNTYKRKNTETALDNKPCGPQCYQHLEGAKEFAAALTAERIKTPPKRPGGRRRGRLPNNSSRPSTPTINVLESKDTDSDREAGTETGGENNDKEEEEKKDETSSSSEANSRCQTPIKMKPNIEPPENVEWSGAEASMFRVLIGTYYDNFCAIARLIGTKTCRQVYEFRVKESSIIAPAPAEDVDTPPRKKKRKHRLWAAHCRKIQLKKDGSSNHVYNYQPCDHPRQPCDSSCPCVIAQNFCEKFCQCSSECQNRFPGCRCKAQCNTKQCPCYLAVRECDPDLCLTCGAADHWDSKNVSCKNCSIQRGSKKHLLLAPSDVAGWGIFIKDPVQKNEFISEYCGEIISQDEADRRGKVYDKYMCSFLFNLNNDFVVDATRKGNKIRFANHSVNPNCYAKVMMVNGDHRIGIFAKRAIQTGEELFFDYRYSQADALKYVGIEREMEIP

MDA-MB-231 [9] = assay: Induction of autophagy in human MDA-MB-231 cells assessed as induction of LC3-II accumulation at 10 to 20 umol/L incubated for 24 hrs by Western blot analysis; type: functional, cell-based; conditions: dose 10-20 µmol/L
MDA-MB-231 [10] = assay: Induction of apoptosis in human MDA-MB-231 cells assessed as induction of cleavage of caspase-3 at 10 to 20 umol/L incubated for 72 hrs by Western blot analysis; type: functional, cell-based; conditions: dose 10-20 µmol/L
MDA-MB-231 [11] = assay: Cytotoxicity against human MDA-MB-231 cells assessed as reduction in cell viability at >5 umol/L after 72 hrs by MTT analysis; type: functional, cell-based; conditions: dose > 5.0 µmol/L
Procedure, shortened: as §2

MDA-MB-231 [12] = assay: Cytotoxicity against human MDA-MB-231 cells assessed as cell viability at 5 umol/L after 72 hrs by MTT analysis relative to control; type: functional; conditions: MDA-MB-231, 72 h, dose 5 µmol/L, read-out: Activity
Procedure, shortened: as §2

HepG2 [13] = assay: […] in human HepG2 cells assessed as induction of LC3-II accumulation at 10 to 20 umol/L measured after 24 hrs by Western blot analysis; type: functional, cell-based; conditions: dose 10-20 µmol/L
Procedure, shortened: as §1

[14] = target: Histone-lysine N-methyltransferase EZH2 (Homo sapiens) (UniProt Q15910); assay: Inhibition of EZH2 in human MDA-MB-231 cells assessed as reduction in H3K27-me3 level at 20 umol/L incubated for 72 hrs by Western blot analysis; type: cell-based; conditions: dose 20.0 µmol/L
HepG2 [15] = assay: Potentiation of sorafenib-induced anticancer activity in human HepG2 cells assessed as increase in cleaved PARP expression at 10 umol/L measured after 72 hrs by Western blot analysis; type: functional, cell-based; conditions: dose 10.0 µmol/L
Procedure, shortened: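 HepG2 cells given 5 μmol/l sorafenib, with or without 10 μmol/l compound, for 72 h. Whole-cell lysates immunoblotted for PARP1, LC3B and β-actin.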

HepG2 [16] = assay: Cytotoxicity against human HepG2 cells assessed as effect on cell viability after 72 hrs by MTT analysis; type: functional, cell-based
Procedure, shortened: as §2

MDA-MB-231 [17] = assay: Induction of apoptosis in human MDA-MB-231 cells assessed as induction of cleavage of PARP at 10 to 20 umol/L incubated for 72 hrs by Western blot analysis; type: functional, cell-based; conditions: dose 10-20 µmol/L
A549 [18] = assay: […] in human A549 cells assessed as induction of LC3-II accumulation at 10 to 20 umol/L measured after 24 hrs in presence of bafilomycin A1 by Western blot analysis; type: functional, cell-based; conditions: dose 10-20 µmol/L
Procedure, shortened: as §1

MDA-MB-231 [19] = assay: Induction of autophagy in human MDA-MB-231 cells assessed as reduction in expression of p62 at 20 umol/L incubated for 24 hrs by Western blot analysis; type: functional, cell-based; conditions: dose 20.0 µmol/L
[20] = target: Histone-lysine N-methyltransferase EZH2 (Homo sapiens) (UniProt Q15910); assay: Inhibition of EZH2 in human A549 cells assessed as reduction in H3K27-me3 level at 20 umol/L incubated for 72 hrs by Western blot analysis; type: cell-based; conditions: dose 20.0 µmol/L
A549 [21] = assay: […] in human A549 cells assessed as induction of LC3-II accumulation at 10 to 20 umol/L measured after 24 hrs by Western blot analysis; type: functional, cell-based; conditions: dose 10-20 µmol/L
Procedure, shortened: as §1

HepG2 [22] = assay: Anticancer activity in human HepG2 cells assessed as inhibition of EZH2 expression measured after 24 hrs by Western blot analysis; type: functional, cell-based; conditions: dose 2.5-10 µmol/L
Procedure, shortened: (§3)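 HepG2 cells given 2.5–10 μmol/l sorafenib for 24 h; whole-cell lysates immunoblotted for EZH2, LC3B and GAPDH, with ECL detection.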

HepG2 [23] = assay: Induction of autophagy in human HepG2 cells assessed as accumulation of LC3-II at 10 umol/L measured after 24 hrs by Western blot analysis; type: functional, cell-based; conditions: dose 10.0 µmol/L
Procedure, shortened: as §3

Structure (SMILES): CCCc1cc(C)[nH]c(=O)c1CNC(=O)c1cc(-c2ccc(N3CCN(C(C)C)CC3)nc2)cc2c1cnn2C(C)C
- Activity (MDA-MB-231 [1]): Active

Structure (SMILES): O=C(CCCCCCC(=O)Nc1ccccc1)NO
- Activity (MDA-MB-231 [2]): Active

Structure (SMILES): Nc1nccc2c1ncn2[C@@H]1C=C(CO)[C@@H](O)[C@H]1O
- Activity (HepG2 [3]): inactive
- Activity (MDA-MB-231 [4]): Non-Toxic
- Activity (MDA-MB-231 [5]): Non-Toxic
- Activity (HepG2 [6]): Active
- Activity (HepG2 [7]): inactive
- inhibition [8]: Active
- Activity (MDA-MB-231 [9]): inactive
- Activity (MDA-MB-231 [10]): inactive
- Activity (MDA-MB-231 [11]): inactive
- viability at 5 µM (MDA-MB-231 [12]): 67%
- Activity (HepG2 [13]): inactive
- inhibition [14]: Active
- Activity (HepG2 [15]): inactive
- Activity (HepG2 [16]): Active
- Activity (MDA-MB-231 [17]): Active
- Activity (A549 [18]): inactive
- Activity (MDA-MB-231 [19]): Active
- inhibition [20]: Active
- Activity (A549 [21]): inactive

Structure (SMILES): CNC(=O)c1cc(Oc2ccc(NC(=O)Nc3ccc(Cl)c(C(F)(F)F)c3)cc2)ccn1
- inhibition (HepG2 [22]): Active
- Activity (HepG2 [23]): Active

Source: ChEMBL document CHEMBL5712884, “S-Adenosyl-L-methionine-competitive inhibitors of the histone methyltransferase EZH2 induce autophagy and enhance drug sensitivity in cancer cells” (Anticancer Drugs, 2015)
